Results reported in ChEMBL document CHEMBL1126642, “N-(1-methyl-5-indolyl)-N'-(3-pyridyl)urea hydrochloride: the first selective 5-HT1C receptor antagonist” (J Med Chem, 1993).

Legend:
[1] = molecular target: T1, 5-hydroxytryptamine receptor 2C (Rattus norvegicus) (UniProt P08909); assay: Binding affinity towards rat 5-hydroxytryptamine 1C receptor using [3H]mesulergine as radioligand expressed in 293 cells; type: cell-based; settings: HEK293
T1 sequence (whole entry): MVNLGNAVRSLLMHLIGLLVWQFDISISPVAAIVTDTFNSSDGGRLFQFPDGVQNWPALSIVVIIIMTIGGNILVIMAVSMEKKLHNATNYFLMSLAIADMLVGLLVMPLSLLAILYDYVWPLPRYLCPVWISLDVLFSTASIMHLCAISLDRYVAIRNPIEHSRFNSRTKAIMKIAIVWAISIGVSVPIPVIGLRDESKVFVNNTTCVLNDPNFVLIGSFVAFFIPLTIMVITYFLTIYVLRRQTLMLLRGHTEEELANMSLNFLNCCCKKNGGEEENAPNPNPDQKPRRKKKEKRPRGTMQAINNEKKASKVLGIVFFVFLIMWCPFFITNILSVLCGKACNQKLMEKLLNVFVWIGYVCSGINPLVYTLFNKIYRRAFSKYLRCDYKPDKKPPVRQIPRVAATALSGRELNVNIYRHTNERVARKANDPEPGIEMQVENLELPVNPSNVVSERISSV
Summary of the method: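 Cloned rat 5-HT1C receptor expressed in 293 cells, labelled with [3H]mesulergine. Values are means ± SEM of n = 3 determinations.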

[2] = Selectivity ratio is Ki value of 5-HT2 receptor to that of 5-HT1c receptor
Summary of the method: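 Ratio of Ki at 5-HT2 ([3H]ketanserin, rat frontal cortex) to Ki at 5-HT1C ([3H]mesulergine, rat clone in 293 cells). Each Ki is a mean of n = 3 determinations.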

Row | SMILES | pK1 [1] | Selectivity [2]
1 | Cn1ccc2cccc(NC(=O)Nc3ccccc3)c21 | < 5.3 | –
2 | Cn1ccc2c(NC(=O)Nc3ccncc3)cccc21 | 7.18 | 45
3 | Cn1ccc2c(NC(=O)Nc3ccccn3)cccc21 | 6.49 | > 19
